Measurements gathered from unrelated publications.
Protocols differ between the studies behind these lines.
Target: RAF proto-oncogene serine/threonine-protein kinase (RAF1, Homo sapiens, UniProt P04049)

`N[C@@H]1CCN(c2nccc(-c3cnn4ncccc34)n2)C1` gave a remaining binding of 80% (binding; 1 µM).
With `COc1cnc(Nc2cccc(S(N)(=O)=O)c2)nc1N1CCN(c2ccccc2)CC1` the remaining binding was 100% (binding; competition with immobilised ligand; 1 µM).
The remaining binding of `CN(C)c1nccc(-c2cnn3ncccc23)n1` is reported as 100% (binding; 1 µM).
The remaining binding of `Cn1nc(C(=O)NCc2ccc(C(=O)O)cc2)cc1-c1ccc2[nH]ccc2c1` is reported as 70% (cell-free assay; competition with immobilised ligand; 0.1 µM).
`FC(F)(F)Oc1cccc(-c2cnc3ccc(-c4ccncc4)nn23)c1` gave a remaining binding of 71% (cell-free assay; competition with immobilised ligand; 5 µM).
For `O=C(N1CCS(=O)(=O)CC1)N1C[C@H](c2ccc(OC(F)(F)F)cc2)C[C@H](c2nc(C3CC3)no2)C1`, the remaining binding was 100% (cell-free assay; competition with immobilised ligand; 1 µM).
For `c1cncc(-c2cccc(Nc3nccc(NC4CCCCC4)n3)c2)c1`, the remaining binding was 94% (binding; competition with immobilised ligand; 10 µM).
`CNC(=O)Nc1ccc2c(c1)[C@@]1(CC2)OC(=O)N(CC(=O)N(Cc2ccc(F)cc2)[C@@H](C)C(F)(F)F)C1=O` gave a remaining binding of 100% (cell-free assay; competition with immobilised ligand; 1 µM).
For `CC1CCCN1c1nccc(-c2cnn3ncccc23)n1` (stereo not drawn), the remaining binding was 100% (binding; 1 µM).
The remaining binding of `COc1cnc(Nc2cccc(S(N)(=O)=O)c2)nc1N1CCN(c2ccccc2)C(=O)C1` is reported as 98% (binding; competition with immobilised ligand; 1 µM).
`O=C(Nc1c[nH]nc1C(=O)NC1CCNCC1)c1cc(F)cc(F)c1` has a remaining binding of 100% (binding; competition with immobilised ligand; 1 µM).
`F[C@@H]1CCN(c2nccc(-c3cnn4ncccc34)n2)C1` has a remaining binding of 100% (binding; 1 µM).
The remaining binding of `Cc1cnc(Nc2ccc(C(=O)N3CCC(N4CCCC4)CC3)cc2)nc1-c1cc2ccccc2s1` is reported as 60% (binding; competition with immobilised ligand; 1 µM).
For `CCC(=O)N[C@@H]1CC[C@H](C(=O)N(C)c2ccc(-c3nc4ccccc4o3)cc2)C1`, the remaining binding was 94% (cell-free assay; competition with immobilised ligand; 1 µM).
`C[C@@H](c1ccc(-n2cnc3c(N)ncnc32)cc1)N1CCc2nn(C)c(Cc3ccccc3)c2C1=O` gave a remaining binding of 93% (binding; competition with immobilised ligand; 0.1 µM).
`C[C@H]1CCN(c2nccc(-c3cnn4ncccc34)n2)C1` has a remaining binding of 90% (binding; 1 µM).
`Cn1cc(Cl)c2c(Oc3c(F)cc(Nc4cc(Cl)nc(N)n4)cc3F)ccnc21` gave a remaining binding of 91% (cell-free assay; competition with immobilised ligand; 0.1 µM).
For `O=C(c1ccc(Nc2nccc(-c3cc4ccccc4s3)n2)cc1)N1CCC(N2CCCC2)CC1`, the remaining binding was 84% (binding; competition with immobilised ligand; 1 µM).
`CN(C)c1nccc(-c2cnc3ncccn23)n1` gave a remaining binding of 67% (binding; 1 µM).
`CC(=O)C1=C(C)N(c2cccc(C(F)(F)F)c2)C(=O)N[C@@H]1c1ccc(C#N)nc1` gave a remaining binding of 100% (cell-free assay; competition with immobilised ligand; 1 µM).
For `Nc1ncc2c(n1)-c1c([nH]c3ccc(C#CC4CC4)cc13)CCCC2`, the remaining binding was 79% (binding; competition with immobilised ligand; 1 µM).
`COc1ncc2cc3ccccc3nc2c1C#N` has a remaining binding of 93% (cell-free assay; competition with immobilised ligand; 5 µM).
With `COc1cc(-c2cn(C3CCc4c(F)cccc4N(CC(F)(F)F)C3=O)nn2)ccc1-n1cnc(C)c1` (stereo not drawn) the remaining binding was 100% (cell-free assay; competition with immobilised ligand; 1 µM).
The remaining binding of `C[C@@H]1CN(c2ccc3ncc(-c4ccc5[nH]nc(C6CC6)c5c4)n3n2)C[C@H](C)O1` is reported as 100% (binding; competition with immobilised ligand; 0.5 µM).
